Test results: ChEMBL document CHEMBL3593208 (Bioorg Med Chem, 2015)

Columns and labels:
Histone deacetylase 8 = biological target: T1, Histone deacetylase 8 (Homo sapiens, UniProt Q9BY41); experiment: Inhibition of recombinant full-length HDAC8 (unknown origin) using MAZ1600/MAZ1675 as substrate assessed as release of 7 amino-4-methylcoumarin measured every 5 mins by fluorescence assay
T1 sequence (Q9BY41 whole entry): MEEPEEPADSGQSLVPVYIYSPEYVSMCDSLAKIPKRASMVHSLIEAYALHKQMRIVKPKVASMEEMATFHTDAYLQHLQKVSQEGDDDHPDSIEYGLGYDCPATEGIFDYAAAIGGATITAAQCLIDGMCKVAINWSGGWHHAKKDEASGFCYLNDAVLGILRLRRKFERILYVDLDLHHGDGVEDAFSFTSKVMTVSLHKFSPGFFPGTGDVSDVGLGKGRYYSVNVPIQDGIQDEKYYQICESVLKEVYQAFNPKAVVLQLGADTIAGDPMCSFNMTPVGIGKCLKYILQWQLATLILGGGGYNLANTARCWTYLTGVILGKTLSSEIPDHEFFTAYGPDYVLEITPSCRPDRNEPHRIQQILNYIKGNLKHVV
In short: (§1)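 AMC release after deacetylase plus trypsin action read every 5 min. First derivative in the linear range used. Replicates normalised to DMSO controls (<0.5%). IC50 by logistic regression, unconstrained max/min.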

[1] = Cytotoxicity against human NMC-797 cells assessed as cell viability after 48 hrs by luminescence assay; type: functional, cell-based; settings: NMC-797, 48 h
In short: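 797 cells seeded at 2.0×10^4 cells/well in 384-well plates. Compound was pin-transferred in a dose-response series with 0.02% DMSO final and incubated 48 h. Viability was read as ATP-dependent luminescence. IC50 was estimated by logistic regression of replicate measurements against dose, with standard error of logIC50.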

[2] = Cytotoxicity against human NMC-10326 cells assessed as cell viability after 48 hrs by luminescence assay; type: functional, cell-based
In short: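 Cells seeded in 384-well plates at 2.0×10^4 cells/well; compound pin-transferred in a dose series, final DMSO 0.02%. After 48 h exposure, viability read as ATP-dependent luminescence (ATPLite). IC50 estimated from replicate measurements by logistic regression.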

Histone deacetylase 1 = Histone deacetylase 1 (Homo sapiens, UniProt Q13547); experiment: Inhibition of recombinant full-length HDAC1 (unknown origin) using MAZ1600/MAZ1675 as substrate assessed as release of 7 amino-4-methylcoumarin measured every 5 mins by fluorescence assay; in short: as §1
Histone deacetylase 3 = Histone deacetylase 3 (Homo sapiens, UniProt O15379); experiment: Inhibition of recombinant full-length HDAC3 (unknown origin) using MAZ1600/MAZ1675 as substrate assessed as release of 7 amino-4-methylcoumarin measured every 5 mins by fluorescence assay
Histone deacetylase 2 = Histone deacetylase 2 (Homo sapiens, UniProt Q92769); experiment: Inhibition of recombinant full-length HDAC2 (unknown origin) using MAZ1600/MAZ1675 as substrate assessed as release of 7 amino-4-methylcoumarin measured every 5 mins by fluorescence assay; in short: as §1
[3] = biological target: T2, Protein deacetylase HDAC6 (Homo sapiens, UniProt Q9UBN7); experiment: Inhibition of recombinant full-length HDAC6 (unknown origin) using MAZ1600/MAZ1675 as substrate assessed as release of 7 amino-4-methylcoumarin measured every 5 mins by fluorescence assay
T2 sequence (Q9UBN7 whole entry): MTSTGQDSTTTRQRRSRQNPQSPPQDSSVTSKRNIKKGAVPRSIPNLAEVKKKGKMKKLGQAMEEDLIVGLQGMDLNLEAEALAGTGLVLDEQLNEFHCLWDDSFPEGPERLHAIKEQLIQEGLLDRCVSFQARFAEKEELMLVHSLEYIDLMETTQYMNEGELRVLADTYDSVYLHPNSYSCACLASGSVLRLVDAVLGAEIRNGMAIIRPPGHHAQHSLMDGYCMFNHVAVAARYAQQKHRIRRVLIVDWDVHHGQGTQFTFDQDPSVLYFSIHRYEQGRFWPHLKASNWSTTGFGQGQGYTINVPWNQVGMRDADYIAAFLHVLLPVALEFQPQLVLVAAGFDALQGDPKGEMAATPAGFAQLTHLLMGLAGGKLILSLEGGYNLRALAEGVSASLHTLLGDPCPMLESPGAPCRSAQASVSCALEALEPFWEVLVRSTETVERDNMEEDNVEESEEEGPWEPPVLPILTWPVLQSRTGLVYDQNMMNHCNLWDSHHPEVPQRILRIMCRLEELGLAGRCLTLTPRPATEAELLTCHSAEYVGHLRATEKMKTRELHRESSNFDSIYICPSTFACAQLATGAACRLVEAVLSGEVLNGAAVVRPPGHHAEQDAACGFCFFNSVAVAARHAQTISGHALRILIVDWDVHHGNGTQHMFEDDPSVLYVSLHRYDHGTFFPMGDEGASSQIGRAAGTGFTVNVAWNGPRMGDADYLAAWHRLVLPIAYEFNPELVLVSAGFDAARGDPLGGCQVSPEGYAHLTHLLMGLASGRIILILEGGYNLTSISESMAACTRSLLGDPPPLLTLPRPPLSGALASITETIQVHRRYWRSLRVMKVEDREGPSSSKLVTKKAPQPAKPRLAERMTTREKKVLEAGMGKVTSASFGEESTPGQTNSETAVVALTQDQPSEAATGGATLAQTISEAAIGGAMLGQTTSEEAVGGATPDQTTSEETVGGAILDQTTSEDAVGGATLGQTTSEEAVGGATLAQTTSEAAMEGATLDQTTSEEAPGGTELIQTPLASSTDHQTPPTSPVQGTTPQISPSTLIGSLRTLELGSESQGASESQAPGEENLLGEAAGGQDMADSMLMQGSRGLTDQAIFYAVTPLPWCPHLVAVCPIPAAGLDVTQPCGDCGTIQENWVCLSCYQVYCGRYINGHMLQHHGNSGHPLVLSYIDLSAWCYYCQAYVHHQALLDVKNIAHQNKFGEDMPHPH
In short: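 AMC release after deacetylase/trypsin action read every 5 min. Linear-range first derivative normalised to DMSO controls (<0.5%). IC50 by unconstrained logistic regression.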

Sequence of Histone deacetylase 2 (Q92769 whole entry): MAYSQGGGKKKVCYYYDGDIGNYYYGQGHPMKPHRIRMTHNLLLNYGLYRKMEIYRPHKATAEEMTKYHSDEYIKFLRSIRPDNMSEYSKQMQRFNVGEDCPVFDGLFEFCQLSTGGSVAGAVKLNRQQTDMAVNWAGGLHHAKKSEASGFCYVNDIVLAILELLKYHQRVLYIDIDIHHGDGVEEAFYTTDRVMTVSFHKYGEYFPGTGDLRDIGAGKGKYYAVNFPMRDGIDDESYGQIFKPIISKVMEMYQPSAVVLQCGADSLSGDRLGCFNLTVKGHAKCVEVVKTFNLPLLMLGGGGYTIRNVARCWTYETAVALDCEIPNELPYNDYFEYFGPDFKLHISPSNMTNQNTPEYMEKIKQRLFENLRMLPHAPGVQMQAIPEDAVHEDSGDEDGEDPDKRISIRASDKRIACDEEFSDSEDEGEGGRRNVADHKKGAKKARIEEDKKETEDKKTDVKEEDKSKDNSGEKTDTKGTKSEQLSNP
Sequence of Histone deacetylase 1 (Q13547 whole entry): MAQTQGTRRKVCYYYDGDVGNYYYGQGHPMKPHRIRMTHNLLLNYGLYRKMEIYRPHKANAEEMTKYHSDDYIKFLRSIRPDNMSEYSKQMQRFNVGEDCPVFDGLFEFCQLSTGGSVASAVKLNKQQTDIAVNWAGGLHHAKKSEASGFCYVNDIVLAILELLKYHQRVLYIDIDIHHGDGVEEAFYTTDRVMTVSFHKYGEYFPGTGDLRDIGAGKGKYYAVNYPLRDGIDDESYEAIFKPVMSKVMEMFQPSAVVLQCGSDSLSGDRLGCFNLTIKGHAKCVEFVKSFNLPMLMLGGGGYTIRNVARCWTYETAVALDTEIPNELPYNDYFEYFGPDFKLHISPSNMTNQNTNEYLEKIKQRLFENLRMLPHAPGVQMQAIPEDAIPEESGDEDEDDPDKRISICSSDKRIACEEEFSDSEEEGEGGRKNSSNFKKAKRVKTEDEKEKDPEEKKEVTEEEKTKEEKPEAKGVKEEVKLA
Sequence of Histone deacetylase 3 (O15379 whole entry): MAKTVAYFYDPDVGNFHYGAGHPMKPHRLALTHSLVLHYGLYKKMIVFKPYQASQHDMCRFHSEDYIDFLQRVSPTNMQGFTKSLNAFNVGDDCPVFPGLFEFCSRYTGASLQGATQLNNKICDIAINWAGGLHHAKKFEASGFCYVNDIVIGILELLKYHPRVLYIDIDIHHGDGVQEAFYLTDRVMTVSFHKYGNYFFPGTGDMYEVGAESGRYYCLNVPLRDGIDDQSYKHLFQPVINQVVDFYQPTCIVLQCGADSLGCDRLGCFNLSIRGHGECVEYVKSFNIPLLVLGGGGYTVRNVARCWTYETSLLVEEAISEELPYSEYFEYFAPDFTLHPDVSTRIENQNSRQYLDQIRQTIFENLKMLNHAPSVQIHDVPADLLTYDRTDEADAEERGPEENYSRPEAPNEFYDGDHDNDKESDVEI

SMILES | IC50 (Histone deacetylase 8) [nM] | IC50 ([1]; read-out: IC50) [nM] | IC50 ([1]; read-out: pIC50 (converted)) [nM] | IC50 ([2]; read-out: IC50) [nM] | IC50 ([2]; read-out: pIC50 (converted)) [nM] | IC50 (Histone deacetylase 1) [nM] | IC50 (Histone deacetylase 3) [nM] | IC50 (Histone deacetylase 2) [nM] | IC50 [3] [nM]
CC(C)[C@@H]1NC(=O)[C@]2(C)CSC(=N2)c2csc(n2)CNC(=O)C[C@@H](/C=C/CCS)NC1=O | 255 | 1740 | 1730 | 11900 | 11900 | – | – | – | –
CCCCCCCC(=O)SCC/C=C/[C@@H]1CC(=O)NCc2cccc(n2)C2=N[C@@](C)(CS2)C(=O)N[C@@H](C(C)C)C(=O)O1 | – | – | – | – | – | 204 | 332 | 350 | –
CC(C)[C@@H]1NC(=O)[C@]2(C)CSC(=N2)c2cccc(n2)CNC(=O)C[C@@H](/C=C/CCS)OC1=O | 341 | 220 | 222 | 290 | 298 | – | 3.07 | – | 48.5
CCCCCCCC(=O)SCC/C=C/[C@@H]1CC(=O)NCc2cc(ccn2)C2=N[C@@](C)(CS2)C(=O)N[C@@H](C(C)C)C(=O)O1 | – | – | – | – | – | 340 | 320 | 655 | –
CC(C)[C@@H]1NC(=O)[C@]2(C)CSC(=N2)c2ccnc(c2)CNC(=O)C[C@@H](/C=C/CCS)OC1=O | 102 | 90 | 93.1 | 120 | 122 | 2.2 | 2.31 | 4.42 | 35.2
CCCCCCCC(=O)SCC/C=C/[C@@H]1CC(=O)NCc2cccc(n2)C2=N[C@@](C)(CS2)C(=O)N[C@@H](C(C)C)C(=O)N1 | – | – | – | – | – | 340 | 332 | 472 | –
CC(C)[C@@H]1NC(=O)[C@]2(C)CSC(=N2)c2cccc(n2)CNC(=O)C[C@@H](/C=C/CCS)NC1=O | – | – | – | – | – | 42 | 42.5 | 69.8 | –
CCCCCCCC(=O)SCC/C=C/[C@@H]1CC(=O)NCc2cc(ccn2)C2=N[C@@](C)(CS2)C(=O)N[C@@H](C(C)C)C(=O)N1 | – | – | – | – | – | 817 | 846 | 1240 | –
CC(C)[C@@H]1NC(=O)[C@]2(C)CSC(=N2)c2ccnc(c2)CNC(=O)C[C@@H](/C=C/CCS)NC1=O | 1490 | – | – | – | – | 13.2 | 14.6 | 20.8 | 2850
